ChEMBL document CHEMBL4371074, “Discovery of Selective Matriptase and Hepsin Serine Protease Inhibitors: Useful Chemical Tools for Cancer Cell Biology” (J Med Chem, 2019)
Activity calls are given as the source filed them. No cut-off for these calls is given here.

Assays:
[1] = species: Homo sapiens; assay: Selectivity ratio of Ki(app) for recombinant human N-terminal His6-tagged matriptase catalytic domain expressed in Escherichia coli to Ki(app) for recombinant human C-terminal His10-tagged hepsin catalytic domain
[2] = target: T1, Suppressor of tumorigenicity 14 protein (Homo sapiens, UniProt Q9Y5Y6); assay: Inhibition of recombinant human N-terminal His6-tagged matriptase catalytic domain expressed in Escherichia coli preincubated for 30 mins followed by Boc-QAR-AMC substrate addition and measured for 1 hr by fluorescence assay; conditions: read-out: Ki(app)
T1 sequence (Q9Y5Y6 whole entry): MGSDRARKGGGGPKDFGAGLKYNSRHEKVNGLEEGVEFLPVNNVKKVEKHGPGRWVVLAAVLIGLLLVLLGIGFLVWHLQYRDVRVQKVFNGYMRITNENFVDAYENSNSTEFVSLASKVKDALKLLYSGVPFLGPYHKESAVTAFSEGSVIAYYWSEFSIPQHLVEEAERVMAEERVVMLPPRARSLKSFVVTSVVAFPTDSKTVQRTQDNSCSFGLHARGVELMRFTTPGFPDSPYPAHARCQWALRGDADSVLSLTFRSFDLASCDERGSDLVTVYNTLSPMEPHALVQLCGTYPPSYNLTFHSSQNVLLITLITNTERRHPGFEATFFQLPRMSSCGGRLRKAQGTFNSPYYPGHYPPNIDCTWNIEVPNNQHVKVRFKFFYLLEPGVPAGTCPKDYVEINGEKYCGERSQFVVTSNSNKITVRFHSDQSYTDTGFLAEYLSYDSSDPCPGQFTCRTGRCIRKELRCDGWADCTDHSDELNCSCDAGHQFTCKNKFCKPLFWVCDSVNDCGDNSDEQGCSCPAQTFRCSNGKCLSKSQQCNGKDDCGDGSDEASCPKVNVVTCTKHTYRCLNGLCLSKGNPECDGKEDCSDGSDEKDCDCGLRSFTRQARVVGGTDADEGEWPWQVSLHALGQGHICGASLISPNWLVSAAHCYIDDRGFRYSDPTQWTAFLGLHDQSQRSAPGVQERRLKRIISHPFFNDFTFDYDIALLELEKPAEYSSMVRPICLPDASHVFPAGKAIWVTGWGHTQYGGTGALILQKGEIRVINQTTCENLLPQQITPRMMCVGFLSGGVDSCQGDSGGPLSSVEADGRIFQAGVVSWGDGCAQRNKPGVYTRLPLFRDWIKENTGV
Procedure, shortened: (§1)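 HGFA was at 7.5 nM with Boc-QLR-AMC (Km 37 µM). Matriptase was at 0.2 nM and hepsin at 0.3 nM, both with Boc-QAR-AMC (Km 93 and 156 µM). Hepsin was pre-activated for 24 h at 37°C. Eleven inhibitor concentrations (0-20 µM, 2% DMSO) were given 30 min RT before substrate at Km. Fluorescence was read at ex 380/em 460 nm. IC50 came from a four-parameter fit, mean of three experiments.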

[3] = target: T2, Serine protease hepsin (Homo sapiens, UniProt P05981); assay: Inhibition of recombinant human C-terminal His10-tagged hepsin catalytic domain preincubated for 30 mins followed by Boc-QAR-AMC substrate addition and measured for 1 hr by fluorescence assay; conditions: read-out: Ki(app); procedure, shortened: as §1
[4] = target: T3, Hepatocyte growth factor activator serine protease (Homo sapiens, UniProt Q04756); assay: Inhibition of HGFA catalytic domain (unknown origin) preincubated for 30 mins followed by Boc-QLR-AMC substrate addition and measured for 1 hr by fluorescence assay; conditions: read-out: Ki(app)
T3 sequence (Q04756 whole entry): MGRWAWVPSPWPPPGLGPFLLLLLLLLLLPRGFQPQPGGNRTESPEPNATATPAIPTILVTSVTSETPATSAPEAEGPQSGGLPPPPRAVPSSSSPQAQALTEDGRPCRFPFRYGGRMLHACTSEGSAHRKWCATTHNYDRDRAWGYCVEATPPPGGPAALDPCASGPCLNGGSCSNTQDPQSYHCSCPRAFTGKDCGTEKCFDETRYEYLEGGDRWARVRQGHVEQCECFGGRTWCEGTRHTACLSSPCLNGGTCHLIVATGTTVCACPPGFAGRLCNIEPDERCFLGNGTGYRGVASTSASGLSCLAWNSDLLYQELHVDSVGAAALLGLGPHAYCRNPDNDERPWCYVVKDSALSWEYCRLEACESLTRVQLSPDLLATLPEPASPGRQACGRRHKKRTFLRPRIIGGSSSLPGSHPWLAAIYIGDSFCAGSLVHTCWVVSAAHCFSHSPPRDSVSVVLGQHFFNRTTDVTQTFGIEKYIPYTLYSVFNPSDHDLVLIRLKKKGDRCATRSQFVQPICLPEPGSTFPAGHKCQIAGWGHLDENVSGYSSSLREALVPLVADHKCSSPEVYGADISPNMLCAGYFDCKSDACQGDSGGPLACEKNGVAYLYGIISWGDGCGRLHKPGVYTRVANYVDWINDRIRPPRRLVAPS

[5] = species: Homo sapiens; assay: Selectivity ratio of Ki(app) for recombinant human C-terminal His10-tagged hepsin catalytic domain to Ki(app) for recombinant human N-terminal His6-tagged matriptase catalytic domain expressed in Escherichia coli
[6] = target: T2, Serine protease hepsin; assay: Inhibition of hepsin (unknown origin) expressed in MCF10A cells preincubated for 30 mins followed by Boc-QRR-AMC substrate addition and measured for 1 hr by fluorescence assay
[7] = target: T2, Serine protease hepsin; assay: Inhibition of hepsin (unknown origin) expressed in MCF10A cells assessed as reduction in desmosomal cadherin desmoglein 2 loss at 1 uM after 45 mins by Hoechst 33258 staining based immunofluorescence microscopic method; format: cell-based
Procedure, shortened: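 MCF10A-Indu20-hepsin cells were grown as 2D monolayers on coverslips, with or without doxycycline induction, and pretreated with inhibitor at 1 µM. They were fixed and permeabilized in ice-cold methanol for 5 min and blocked in 0.1% BSA/PBS for 30 min. Staining used anti-desmoglein 2 and anti-hepsin, then Alexa secondaries for 45 min RT, with Hoechst nuclei. Confocal images were scored; cells with pericellular desmoglein 2 on at least two sides counted positive.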

| SMILES | Ratio Ki(app) [1] | Ki [2] [nM] | Ki [3] [nM] | Ki [4] [nM] | Ratio Ki(app) [5] | IC50 [6] [nM] | inhibition [7] |
| --- | --- | --- | --- | --- | --- | --- | --- |
| CC(=O)N[C@@H](CCCCN)C(=O)N[C@@H](CCC(N)=O)C(=O)N[C@@H](CC(C)C)C(=O)N[C@@H](CCCNC(=N)N)C(=O)c1nc2ccccc2s1 | 6.1 |  |  |  |  |  |  |
| CC(=O)N[C@@H](CO)C(=O)N[C@@H](CCCCN)C(=O)N[C@@H](CC(C)C)C(=O)N[C@@H](CCCNC(=N)N)C(=O)c1nc2ccccc2s1 | 19 | 3.1 |  |  |  |  |  |
| C[C@@H](O)[C@H](NC(=O)OCC1c2ccccc2-c2ccccc21)C(=O)N[C@@H](CCCNC(=N)N)C(=O)c1nc2ccccc2s1 | 1.5 | 271 | 180 | > 10000 |  |  |  |
| N=C(N)NCCC[C@H](NC(=O)[C@H](CCC(N)=O)NC(=O)OCC1c2ccccc2-c2ccccc21)C(=O)c1nc2ccccc2s1 |  | 0.65 | 116 | 6830 | 179 |  |  |
| N=C(N)NCCC[C@H](NC(=O)[C@H](CC(=O)O)NC(=O)OCC1c2ccccc2-c2ccccc21)C(=O)c1nc2ccccc2s1 | 3 | 294 | 98 | > 10000 |  |  |  |
| N=C(N)NCCC[C@H](NC(=O)[C@@H]1CCCN1C(=O)OCC1c2ccccc2-c2ccccc21)C(=O)c1nc2ccccc2s1 |  | 0.5 | 391 | > 10000 | 782 |  |  |
| N=C(N)NCCC[C@H](NC(=O)[C@H](Cc1cnc[nH]1)NC(=O)OCC1c2ccccc2-c2ccccc21)C(=O)c1nc2ccccc2s1 |  | 11 | 226 | 6120 | 21 |  |  |
| N=C(N)NCCC[C@H](NC(=O)[C@H](CCC(=O)O)NC(=O)OCC1c2ccccc2-c2ccccc21)C(=O)c1nc2ccccc2s1 |  | 7.2 | 372 | > 10000 | 52 |  |  |
| CC(C)C[C@H](NC(=O)OCC1c2ccccc2-c2ccccc21)C(=O)N[C@@H](CCCNC(=N)N)C(=O)c1nc2ccccc2s1 | 3.8 | 253 | 67 | 468 |  |  |  |
| CSCC[C@H](NC(=O)OCC1c2ccccc2-c2ccccc21)C(=O)N[C@@H](CCCNC(=N)N)C(=O)c1nc2ccccc2s1 |  | 5.4 | 227 |  |  |  |  |
| N=C(N)NCCC[C@H](NC(=O)[C@H](CC(N)=O)NC(=O)OCC1c2ccccc2-c2ccccc21)C(=O)c1nc2ccccc2s1 | 62 |  |  | 4770 |  | 92 | Active |
| N=C(N)NCCC[C@H](NC(=O)[C@H](Cc1ccc(O)cc1)NC(=O)OCC1c2ccccc2-c2ccccc21)C(=O)c1nc2ccccc2s1 |  | 25 | 256 | 2960 | 10 |  |  |
| CC(C)[C@H](NC(=O)OCC1c2ccccc2-c2ccccc21)C(=O)N[C@@H](CCCNC(=N)N)C(=O)c1nc2ccccc2s1 |  | 18 | 125 | 4630 | 6.9 |  |  |
| N=C(N)NCCC[C@H](NC(=O)[C@H](Cc1ccccc1)NC(=O)OCC1c2ccccc2-c2ccccc21)C(=O)c1nc2ccccc2s1 |  | 188 | 764 |  | 4 |  |  |
| N=C(N)NCCC[C@H](NC(=O)[C@H](Cc1c[nH]c2ccccc12)NC(=O)OCC1c2ccccc2-c2ccccc21)C(=O)c1nc2ccccc2s1 | 1 | 294 | 302 | 3200 | 1 |  |  |
| C[C@H](NC(=O)OCC1c2ccccc2-c2ccccc21)C(=O)N[C@@H](CCCNC(=N)N)C(=O)c1nc2ccccc2s1 |  | 0.36 | 240 | 7980 | 667 |  |  |
| N=C(N)NCCC[C@H](NC(=O)[C@H](CCCCN)NC(=O)OCC1c2ccccc2-c2ccccc21)C(=O)c1nc2ccccc2s1 |  | 0.22 | 104 | > 10000 | 473 |  |  |
| CC[C@H](C)[C@H](NC(=O)OCC1c2ccccc2-c2ccccc21)C(=O)N[C@@H](CCCNC(=N)N)C(=O)c1nc2ccccc2s1 | 2.1 | 486 | 228 | 4300 |  |  |  |
| N=C(N)NCCC[C@H](NC(=O)OCC1c2ccccc2-c2ccccc21)C(=O)N[C@@H](CCCNC(=N)N)C(=O)c1nc2ccccc2s1 |  | 3.9 | 102 | 8630 | 26 |  |  |
| N=C(N)NCCC[C@H](NC(=O)[C@H](CO)NC(=O)OCC1c2ccccc2-c2ccccc21)C(=O)c1nc2ccccc2s1 |  | 4.9 | 555 | > 10000 | 113 |  |  |
| N=C(N)NCCC[C@H](NC(=O)CNC(=O)OCC1c2ccccc2-c2ccccc21)C(=O)c1nc2ccccc2s1 |  |  |  | 9370 | 6390 | > 10000 | inactive |
